In ChEMBL document CHEMBL1157373, “Dual targeting of DNA gyrase and topoisomerase IV: target interactions of heteroaryl isothiazolones in Staphylococcus aureus” (Antimicrob Agents Chemother, 2007):
In brackets after ≈: the same amount, converted by molar mass.

Experiments:
Staphylococcus aureus [1] = assay: Antibacterial activity against Staphylococcus aureus ACH-0206 isolate with gyrA Ser84Leu mutant after 24 hrs by broth microdilution method; assay type: functional
Procedure, shortened: (§1)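 Broth microdilution per CLSI guidelines. MIC taken as the lowest concentration preventing visible growth at 24 h. Each MIC determined at least twice.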

Staphylococcus aureus [2] = assay: Antibacterial activity against Staphylococcus aureus ACH-0216 isolate with grlA Ser80Phe mutant after 24 hrs by broth microdilution method; assay type: functional; procedure, shortened: as §1
Staphylococcus aureus [3] = assay: Antibacterial activity against Staphylococcus aureus ACH-0204 isolate with gyrA Ser84Leu mutant after 24 hrs by broth microdilution method; assay type: functional; procedure, shortened: as §1
Staphylococcus aureus [4] = assay: Antibacterial activity against Staphylococcus aureus ACH-0218 isolate with grlA Glu84Lys mutant after 24 hrs by broth microdilution method; assay type: functional; procedure, shortened: as §1
Staphylococcus aureus [5] = assay: Antibacterial activity against Staphylococcus aureus BSA678 isolate with gyrA Ser84Leu, Ser85Pro and grlA Ser80Phe, Glu84Lys mutant after 24 hrs by broth microdilution method
[6] = Inhibition of Staphylococcus aureus […] topoisomerase 4 grlA S80F mutant decatenation activity assessed as unlinking of DNA microcircles from kinetoplast DNA
Procedure, shortened: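 Recombinant S. aureus GrlA (Ser80Phe) and GrlB were mixed 1:1 molar on ice for 10 min. kDNA (0.1 μg) with 2 U enzyme, 30 min at 37°C, in 1 mM ATP, 5 mM MgCl2, 250 mM K-glutamate, 50 mM Tris pH 7.5. Reactions stopped with EDTA, run on 1% agarose-TBE and ethidium-stained, minicircles quantitated. IC50 by nonlinear regression.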

Staphylococcus aureus [7] = assay: Antibacterial activity against Staphylococcus aureus ATCC 29213 after 24 hrs by broth microdilution method; assay type: functional; details: ATCC 29213, 24 h; procedure, shortened: as §1
Staphylococcus aureus [8] = assay: Antibacterial activity against Staphylococcus aureus ACH-0203 isolate with gyrA Ser84Leu and grlA Ser80Phe, Ala116Val mutant after 24 hrs by broth microdilution method; assay type: functional; procedure, shortened: as §1
[9] = Inhibition of Staphylococcus aureus wild-type topoisomerase 4 decatenation activity assessed as unlinking of DNA microcircles from kinetoplast DNA
Procedure, shortened: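 S. aureus topo IV reconstituted from His-purified recombinant GrlA and GrlB (E. coli BL21(DE3)pLysS expression), mixed 1:1 molar on ice 10 min. 0.1 μg catenated kDNA with 2 U enzyme, 30 min at 37°C in 1 mM ATP, 5 mM DTT, 5 mM MgCl2, 50 μg/ml BSA, 50 mM Tris-HCl pH 7.5, 250 mM potassium glutamate. Products on 1% agarose gel, ethidium-stained, quantitated; IC50 by nonlinear regression.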

Staphylococcus aureus [10] = assay: Antibacterial activity against Staphylococcus aureus ACH-0221 isolate with gyrA Ser84Leu mutant after 24 hrs by broth microdilution method; assay type: functional; procedure, shortened: as §1
Staphylococcus aureus [11] = assay: Antibacterial activity against Staphylococcus aureus ATCC 700699 isolate with gyrA Ser84Leu, Glu409Lys and grlA Ser80Phe mutant after 24 hrs by broth microdilution method; assay type: functional; details: ATCC 700699, 24 h
Staphylococcus aureus [12] = assay: Antibacterial activity against Staphylococcus aureus ACH-0210 isolate with gyrA Ser84Leu and grlA Ser80Phe mutant after 24 hrs by broth microdilution method; assay type: functional
Staphylococcus aureus [13] = assay: Antibacterial activity against Staphylococcus aureus ACH-0129 isolate with gyrA Ser84Leu, Glu88Val and grlA Ser80Phe, Ala116Val mutant after 24 hrs by broth microdilution method; assay type: functional
Staphylococcus aureus [14] = assay: Antibacterial activity against Staphylococcus aureus ACH-0192 isolate with gyrA Ser84Leu and grlA Ser80Phe, Ala116Val mutant after 24 hrs by broth microdilution method; assay type: functional
Staphylococcus aureus [15] = assay: Antibacterial activity against Staphylococcus aureus ACH-0231 isolate with gyrA Ser84Leu, Glu88Lys and grlA Ser80Tyr, Glu84Gly mutant after 24 hrs by broth microdilution method; assay type: functional
Staphylococcus aureus [16] = assay: Antibacterial activity against Staphylococcus aureus ACH-0186 isolate with gyrA Ser84Leu and grlA Ser80Phe, Ala116Val mutant after 24 hrs by broth microdilution method; assay type: functional
Staphylococcus aureus [17] = assay: Antibacterial activity against Staphylococcus aureus ATCC 33591 isolate after 24 hrs by broth microdilution method; assay type: functional; details: ATCC 33591, 24 h; procedure, shortened: as §1
Staphylococcus aureus [18] = assay: Antibacterial activity against Staphylococcus aureus NY2746 isolate with gyrA Ser84Leu and grlA Ser80Phe mutant after 24 hrs by broth microdilution method; assay type: functional
Staphylococcus aureus [19] = assay: Antibacterial activity against Staphylococcus aureus ACH-0201 isolate with gyrA Ser84Leu, Glu88Val and grlA Ser80Phe, Ala116Val mutant after 24 hrs by broth microdilution method; assay type: functional
Staphylococcus aureus [20] = assay: Antibacterial activity against Staphylococcus aureus BSA643 isolate with gyrA Ser84Leu and grlA Ser80Tyr, Glu84Gly mutant after 24 hrs by broth microdilution method; assay type: functional
Staphylococcus aureus [21] = assay: Antibacterial activity against Staphylococcus aureus ACH-0126 isolate with gyrA Ser84Leu and grlA Ser80Phe mutant after 24 hrs by broth microdilution method; assay type: functional
DNA gyrase subunit A = DNA gyrase subunit A (Staphylococcus aureus, UniProt P20831, S84L); assay: Inhibition of Staphylococcus aureus DNA gyrase gyrA S84L mutant supercoiling activity assessed as effect on conversion of relaxed pBR322 DNA to supercoiled form
Staphylococcus aureus [22] = assay: Antibacterial activity against Staphylococcus aureus ACH-0141 isolate with gyrA Ser84Leu, Glu88Val and grlA Ser80Phe, Ala116Val mutant after 24 hrs by broth microdilution method; assay type: functional

Structure (SMILES) | MIC (Staphylococcus aureus [1]) [µg/mL] | MIC (Staphylococcus aureus [2]) [µg/mL] | MIC (Staphylococcus aureus [3]) [µg/mL] | MIC (Staphylococcus aureus [4]) [µg/mL] | MIC (Staphylococcus aureus [5]) [µg/mL] | IC50 [6] [µM] | MIC (Staphylococcus aureus [7]) [µg/mL] | MIC (Staphylococcus aureus [8]) [µg/mL] | IC50 [9] [µM] | MIC (Staphylococcus aureus [10]) [µg/mL] | MIC (Staphylococcus aureus [11]) [µg/mL] | MIC (Staphylococcus aureus [12]) [µg/mL] | MIC (Staphylococcus aureus [13]) [µg/mL] | MIC (Staphylococcus aureus [14]) [µg/mL] | MIC (Staphylococcus aureus [15]) [µg/mL] | MIC (Staphylococcus aureus [16]) [µg/mL] | MIC (Staphylococcus aureus [18]) [µg/mL] | MIC (Staphylococcus aureus [19]) [µg/mL] | MIC (Staphylococcus aureus [20]) [µg/mL] | MIC (Staphylococcus aureus [21]) [µg/mL] | other results
O=C(O)c1cn(C2CC2)c2cc(N3CCNCC3)c(F)cc2c1=O [CIPROFLOXACIN] | 0.5 (≈ 1.51 µM) | 2 (≈ 6.04 µM) | 0.5 (≈ 1.51 µM) | 2 (≈ 6.04 µM) | 128 (≈ 386 µM) | > 40 | 0.25 (≈ 0.754 µM) | 128 (≈ 386 µM) | 3 | 1 (≈ 3.02 µM) |  |  |  |  |  |  |  |  |  |  | 
CO/N=C1\CN(c2nc3c(cc2F)c(=O)c(C(=O)O)cn3C2CC2)CC1CN (centres undefined) [GEMIFLOXACIN] | 0.125 (≈ 0.321 µM) | 0.125 (≈ 0.321 µM) | 0.125 (≈ 0.321 µM) | 0.125 (≈ 0.321 µM) | 64 (≈ 164 µM) | 9.8 | 0.03 (≈ 0.077 µM) | 32 (≈ 82.2 µM) | 0.4 | 0.5 (≈ 1.28 µM) | 4 (≈ 10.3 µM) | 4 (≈ 10.3 µM) | 8 (≈ 20.5 µM) | 8 (≈ 20.5 µM) | > 64 | 4 (≈ 10.3 µM) | 32 (≈ 82.2 µM) | 8 (≈ 20.5 µM) | 32 (≈ 82.2 µM) | 4 (≈ 10.3 µM) | MIC (Staphylococcus aureus [17]): 0.06 µg/mL (≈ 0.154 µM); IC50 (DNA gyrase subunit A): > 300 µM; MIC (Staphylococcus aureus [22]): 4 µg/mL (≈ 10.3 µM)
CC[n+]1c(-c2ccccc2)c2cc(N)ccc2c2ccc(N)cc21.[Br-] [HOMIDIUM BROMIDE] | 4 | 4 | 4 | 16 | 4 |  | 4 | 32 |  | 16 | > 64 | 2 | 4 | 2 | 16 | 1 | 16 | 2 | 16 | 4 | MIC (Staphylococcus aureus [17]): 16 µg/mL; MIC (Staphylococcus aureus [22]): 4 µg/mL
COc1c(N2C[C@@H]3CCCN[C@@H]3C2)c(F)cc2c(=O)c(C(=O)O)cn(C3CC3)c12 [MOXIFLOXACIN] | 0.125 (≈ 0.311 µM) | 0.25 (≈ 0.623 µM) | 0.125 (≈ 0.311 µM) | 0.25 (≈ 0.623 µM) | > 64 | 11.9 | 0.06 (≈ 0.149 µM) | 32 (≈ 79.7 µM) | 1 | 0.5 (≈ 1.25 µM) | 4 (≈ 9.96 µM) | 4 (≈ 9.96 µM) | 8 (≈ 19.9 µM) | 16 (≈ 39.9 µM) | 32 (≈ 79.7 µM) | 16 (≈ 39.9 µM) | 8 (≈ 19.9 µM) | 16 (≈ 39.9 µM) | 16 (≈ 39.9 µM) | 4 (≈ 9.96 µM) | MIC (Staphylococcus aureus [22]): 16 µg/mL (≈ 39.9 µM)
